Data published in PubChem BioAssay.
Active and inactive are the calls of the source.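 How the source made its calls, unless noted: active means Her2 level under about 52% in both replicate screens, with viability over 70% of control (limit read from the data); inconclusive means Her2 under the limit in one screen only, or viability under 70%; inactive means Her2 level above the set limit.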

What was measured:
[1] = Her2 expression decrease, cell viability multiplex – SKBR3 breast tumor cells, AlphaScreen, ATP viability, primary screen (AID 461); details: SKBR3 Her2 protein level, 18-24 h, measured here: SKBR3 viability, ATP luminescence, at 10 µM;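 on Her2 level: lower value means less Her2 protein in the cells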;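 on viability: percent of carrier control wells set as 100% viability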
[2] = target: Receptor tyrosine-protein kinase erbB-2 (Homo sapiens) (UniProt P04626); experiment: as above; details: 18-24 h, at 10 µM, stronger effect = lower value
[3] = reduced viability of SK-BR-3 breast cancer cells – cell-based, 24 h, human, pilot screen (AID 572;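 active means viability at or below 10% of carrier control in both of two separate runs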;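 further: compound exposure lasted between 18 and 24 h rather than exactly 24 h; 100% = carrier-treated control wells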); details: SK-BR-3 viability, CellTiter-Glo luminescence, at 10 µM, stronger effect = lower value
[4] = HUVEC growth inhibition – cell-based, human, primary screen (AID 575;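 active means viability at or below 30% in both replicate assays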;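 further: 100% = median of untreated cell wells with 0.1% DMSO on each plate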); details: HUVEC proliferation, CellTiter-Glo luminescence, 72 h; at 10 µM; stronger effect = lower value
Procedure, shortened: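 Test system: primary human umbilical vein endothelial cells. Quantity: 1250 cells/well. Compound: single 10 µM dose, 0.1% DMSO, from 5x medium stock. Timing: 72 h treatment at 37 °C. Detection: ATP-based CellTiter-Glo luminescent read. Benchmarks: vehicle and MePR control wells. Format: 384-well plates coated with collagen.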

[5] = H69AR cell proliferation blockers – human, duplicate replicates, primary screen (AID 580;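 active means viability at or under a set limit in both replicates, limit being median viability minus 3 SD, cut at about 48% in these data, passing the limit was not always enough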;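 further: 100% = mean luminescence of untreated wells and 0% = no signal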); details: H69AR lung tumor cells viability, ATP luminescence, 72 h; at 10 µM; stronger effect = lower value
[6] = MRP1 drug-resistance reversers in H69AR cells – cell-based, doxorubicin co-treatment, pilot screen (AID 601;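 active means viability loss from added drug above about 55%, and viability with drug at most 40%, in both replicates, limit read from the data, passing the limit was not always enough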); details: CellTiter-Glo, 72 h, at 10 µM; for differential viability (reversal): stronger effect = higher value
[7] = yeast transport mutant growth inhibition pilot in 384-well plates, post-Golgi transport modulator project (AID 636; in the data active means inhibition above about 31%); details: absorbance 615 nm, about 18 h, stronger effect = higher value
[8] = growth suppression of yeast trafficking mutant, preliminary HTS, modulators of trafficking downstream of Golgi apparatus project, 1536-format plate, OD 615 nm (AID 637; in the data active means inhibition above about 30%); details: yeast transport mutant growth, absorbance 615 nm, 18 h; stronger effect = higher value
[9] = H69AR cells + 2 uM doxorubicin, measured here: viability with 2 uM doxorubicin, stronger effect = lower value
[10] = H69AR cells, compound alone cytotoxicity

Sequence of Receptor tyrosine-protein kinase erbB-2 (Homo sapiens) (P04626 whole entry, looked up): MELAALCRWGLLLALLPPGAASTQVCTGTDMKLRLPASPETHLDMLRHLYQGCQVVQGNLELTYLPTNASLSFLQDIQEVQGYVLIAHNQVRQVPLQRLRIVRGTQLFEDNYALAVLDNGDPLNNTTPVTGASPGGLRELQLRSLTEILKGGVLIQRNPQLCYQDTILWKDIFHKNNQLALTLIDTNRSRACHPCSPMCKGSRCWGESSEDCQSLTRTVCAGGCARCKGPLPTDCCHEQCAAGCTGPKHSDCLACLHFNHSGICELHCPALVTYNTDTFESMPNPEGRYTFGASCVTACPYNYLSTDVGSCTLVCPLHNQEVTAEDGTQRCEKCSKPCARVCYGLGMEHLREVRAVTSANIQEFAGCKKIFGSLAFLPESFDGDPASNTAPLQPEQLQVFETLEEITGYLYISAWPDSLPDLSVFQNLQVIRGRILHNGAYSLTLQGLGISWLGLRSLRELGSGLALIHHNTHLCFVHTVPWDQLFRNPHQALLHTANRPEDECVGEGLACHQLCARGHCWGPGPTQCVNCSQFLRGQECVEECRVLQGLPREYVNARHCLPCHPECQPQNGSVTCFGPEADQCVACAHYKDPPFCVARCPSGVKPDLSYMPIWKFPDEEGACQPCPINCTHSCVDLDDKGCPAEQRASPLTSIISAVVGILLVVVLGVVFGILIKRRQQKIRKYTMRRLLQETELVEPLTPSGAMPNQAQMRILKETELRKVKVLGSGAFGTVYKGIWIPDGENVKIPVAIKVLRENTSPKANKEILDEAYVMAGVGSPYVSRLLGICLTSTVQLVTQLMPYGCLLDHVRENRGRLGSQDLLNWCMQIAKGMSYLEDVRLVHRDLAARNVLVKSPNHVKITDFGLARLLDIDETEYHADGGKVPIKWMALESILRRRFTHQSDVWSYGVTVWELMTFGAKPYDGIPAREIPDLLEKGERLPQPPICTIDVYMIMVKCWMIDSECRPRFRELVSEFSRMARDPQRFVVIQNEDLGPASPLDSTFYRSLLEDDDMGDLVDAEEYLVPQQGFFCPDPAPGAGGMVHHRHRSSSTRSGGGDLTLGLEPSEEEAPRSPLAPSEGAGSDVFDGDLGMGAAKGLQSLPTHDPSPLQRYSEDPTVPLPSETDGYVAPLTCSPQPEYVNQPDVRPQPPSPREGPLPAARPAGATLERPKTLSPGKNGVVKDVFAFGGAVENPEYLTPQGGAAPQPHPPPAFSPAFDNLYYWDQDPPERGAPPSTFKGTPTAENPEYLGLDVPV

## CC(=O)NC(=O)NC1CSCC1OC(C)=O (stereo not given)
[1]
  viability: 112%
[2]
  Her2 level: 89% (inactive)
[3]
  viability: 112% (inactive)
[4]
  viability: 106% (inactive)
[5]
  viability: 92.8% (inactive)
[6]; H69AR cells + 2 uM doxorubicin
  differential viability (reversal): 5.96% (inactive)
[6]; [9]
  viability: 86.9%
[6]; [10]
  viability: 92.8%
[7]
  inhibition: -6.53% (inactive)
[8]
  inhibition: 0.48% (inactive)

## COc1ccc(NC(=O)CSC2=C(C#N)C(c3ccco3)C3=C(CCCC3=O)N2)c(OC)c1 (stereo not given)
[1]
  viability: 108%
[2]
  Her2 level: 93% (inactive)
[3]
  viability: 108% (inactive)
[4]
  viability: 86.6% (inactive)
[5]
  viability: 73% (inactive)
[6]; H69AR cells + 2 uM doxorubicin
  differential viability (reversal): 4.23% (inactive)
[6]; [9]
  viability: 68.8%
[6]; [10]
  viability: 73%
[7]
  inhibition: -2.11% (inactive)
[8]
  inhibition: 0.65% (inactive)

## FC(F)(F)c1cc(-c2ccccc2)nc(N2CCCCC2)n1
[1]
  viability: 101%
[2]
  Her2 level: 102% (inactive)
[3]
  viability: 101% (inactive)
[4]
  viability: 101% (inactive)
[5]
  viability: 98.1% (inactive)
[6]; H69AR cells + 2 uM doxorubicin
  differential viability (reversal): -3% (inactive)
[6]; [9]
  viability: 101%
[6]; [10]
  viability: 98.1%
[7]
  inhibition: -4.53% (inactive)
[8]
  inhibition: 5.57% (inactive)

## CCCn1c(SCC(=O)N2CCN(c3ccccc3)CC2)nc2ccccc2c1=O
[1]
  viability: 117%
[2]
  Her2 level: 90.5% (inactive)
[3]
  viability: 117% (inactive)
[4]
  viability: 70.7% (inactive)
[5]
  viability: 83.8% (inactive)
[6]; H69AR cells + 2 uM doxorubicin
  differential viability (reversal): 0.045% (inactive)
[6]; [9]
  viability: 83.8%
[6]; [10]
  viability: 83.8%
[7]
  inhibition: 8.38% (inactive)
[8]
  inhibition: 32.7% (active)

## S=C(c1cccs1)N1CCCC1
[1]
  viability: 90.5%
[2]
  Her2 level: 110% (inactive)
[3]
  viability: 90.5% (inactive)
[4]
  viability: 96.7% (inactive)
[5]
  viability: 100% (inactive)
[6]; H69AR cells + 2 uM doxorubicin
  differential viability (reversal): 11.2% (inactive)
[6]; [9]
  viability: 89.3%
[6]; [10]
  viability: 100%
[7]
  inhibition: 0.52% (inactive)
[8]
  inhibition: -8.52% (inactive)

## O=S(=O)(NCc1cn2ccsc2n1)c1ccc2c(c1)OCCO2
[1]
  viability: 117%
[2]
  Her2 level: 102% (inactive)
[3]
  viability: 117% (inactive)
[4]
  viability: 96.4% (inactive)
[5]
  viability: 105% (inactive)
[6]; H69AR cells + 2 uM doxorubicin
  differential viability (reversal): 9.79% (inactive)
[6]; [9]
  viability: 95.5%
[6]; [10]
  viability: 105%
[7]
  inhibition: -7.07% (inactive)
[8]
  inhibition: -2.26% (inactive)

## COCCNC(=O)C(C)OC(=O)c1nsc(Cl)c1Cl (stereo not given)
[1]
  viability: 103%
[2]
  Her2 level: 108% (inactive)
[3]
  viability: 103% (inactive)
[4]
  viability: 110% (inactive)
[5]
  viability: 99.3% (inactive)
[6]; H69AR cells + 2 uM doxorubicin
  differential viability (reversal): 4.84% (inactive)
[6]; [9]
  viability: 94.5%
[6]; [10]
  viability: 99.3%
[7]
  inhibition: -1.08% (inactive)
[8]
  inhibition: 25.7% (inactive)

## CC(C)CC(c1nnnn1C1CCCC1)N1CCN(c2ccccc2F)CC1 (stereo not given)
[1]
  viability: 92.5%
[2]
  Her2 level: 94% (inactive)
[3]
  viability: 92.5% (inactive)
[4]
  viability: 103% (inactive)
[5]
  viability: 84.2% (inactive)
[6]; H69AR cells + 2 uM doxorubicin
  differential viability (reversal): -7.72% (inactive)
[6]; [9]
  viability: 91.9%
[6]; [10]
  viability: 84.2%
[7]
  inhibition: -6.32% (inactive)
[8]
  inhibition: 10.7% (inactive)

## CC(C)CC(=O)Nc1ccccc1-c1nnn(CC(=O)N2CCOCC2)n1
[1]
  viability: 102%
[2]
  Her2 level: 92% (inactive)
[3]
  viability: 102% (inactive)
[4]
  viability: 87.8% (inactive)
[5]
  viability: 86.8% (inactive)
[6]; H69AR cells + 2 uM doxorubicin
  differential viability (reversal): -1.72% (inactive)
[6]; [9]
  viability: 88.5%
[6]; [10]
  viability: 86.8%
[7]
  inhibition: -5.87% (inactive)
[8]
  inhibition: -1.77% (inactive)

## CCOC(=O)N1CCN(C(=O)CSc2nnc(Cc3ccccc3)o2)CC1
[1]
  viability: 92.5%
[2]
  Her2 level: 102% (inactive)
[3]
  viability: 92.5% (inactive)
[4]
  viability: 76% (inactive)
[5]
  viability: 103% (inactive)
[6]; H69AR cells + 2 uM doxorubicin
  differential viability (reversal): 25.7% (inactive)
[6]; [9]
  viability: 77.2%
[6]; [10]
  viability: 103%
[7]
  inhibition: 0.27% (inactive)
[8]
  inhibition: 1.97% (inactive)

## O=C(CSc1ncnc2c1cnn2-c1ccccc1)Nc1ccccc1
[1]
  viability: 96%
[2]
  Her2 level: 88% (inactive)
[3]
  viability: 96% (inactive)
[4]
  viability: 63.1% (inactive)
[5]
  viability: 79.7% (inactive)
[6]; H69AR cells + 2 uM doxorubicin
  differential viability (reversal): 7.43% (inactive)
[6]; [9]
  viability: 72.2%
[6]; [10]
  viability: 79.7%
[7]
  inhibition: -7.95% (inactive)
[8]
  inhibition: 2.22% (inactive)

## CCOc1ccc(NC(=O)c2ccccc2O)cc1
[1]
  viability: 87.5%
[2]
  Her2 level: 87.5% (inactive)
[3]
  viability: 87.5% (inactive)
[4]
  viability: 90.4% (inactive)
[5]
  viability: 101% (inactive)
[6]; H69AR cells + 2 uM doxorubicin
  differential viability (reversal): 10.1% (inactive)
[6]; [9]
  viability: 90.5%
[6]; [10]
  viability: 101%
[7]
  inhibition: -1.22% (inactive)
[8]
  inhibition: -2.7% (inactive)

## CCOC(=O)c1cccc(NC(=O)CSc2nnc(C3CCCCC3)n2C)c1
[1]
  viability: 91%
[2]
  Her2 level: 89% (inactive)
[3]
  viability: 91% (inactive)
[4]
  viability: 92.3% (inactive)
[5]
  viability: 91.3% (inactive)
[6]; H69AR cells + 2 uM doxorubicin
  differential viability (reversal): 6.58% (inactive)
[6]; [9]
  viability: 84.7%
[6]; [10]
  viability: 91.3%
[7]
  inhibition: -6.22% (inactive)
[8]
  inhibition: -0.95% (inactive)

## Cc1ccc2nc(NCCCN3CCOCC3)c(C=NCCCN3CCOCC3)c(=O)n2c1
[1]
  viability: 102%
[2]
  Her2 level: 84% (inactive)
[3]
  viability: 102% (inactive)
[4]
  viability: 99.1% (inactive)
[5]
  viability: 81.9% (inactive)
[6]; H69AR cells + 2 uM doxorubicin
  differential viability (reversal): -4.68% (inactive)
[6]; [9]
  viability: 86.6%
[6]; [10]
  viability: 81.9%
[7]
  inhibition: -0.39% (inactive)
[8]
  inhibition: -12% (inactive)
